From ChEMBL document CHEMBL3763092, “Design and synthesis of pyrrolobenzodiazepine-gallic hybrid agents as p53-dependent and -independent apoptogenic signaling in melanoma cells” (Eur J Med Chem, 2016)
Activity calls are given as the source filed them. The rule behind the calls is not given here.

Assays:
[1] = Cytotoxicity against p53 knockout human H1299 cells assessed as cell viability at 1 uM after 24 hrs by MTT assay; assay type: functional; details: NCI-H1299, 24 h, read-out: Activity
How it was run: (§1)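 Cells were exposed to compound at 1 µM for 24 h, then growth and viability were read by MTT assay. Media: A375 in DMEM; RPMI7951 and MCF-7 in MEM; A549 in RPMI1640; H1299 in DMEM-F12; all with 10% FCS and penicillin/streptomycin, at 37 °C and 5% CO2. Fibroblasts came from adult foreskin. DMSO stocks were 10 mM.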

[2] = Cytotoxicity against human fibroblast cells expressing p53 wild type assessed as cell viability at 1 uM after 24 hrs by MTT assay; assay type: cell-based; details: read-out: Activity; how it was run: as §1
A-375 [3] = test: Cytotoxicity against human A375 cells expressing p53 wild type assessed as cell viability at 1 uM after 24 hrs by MTT assay; assay type: functional; details: A-375, 24 h, read-out: Activity; how it was run: as §1
A549 = test: Cytotoxicity against human A549 cells assessed as cell viability at 1 uM after 24 hrs by MTT assay; assay type: functional; details: A549, 24 h, read-out: Activity; how it was run: as §1
MCF7 = test: Cytotoxicity against human MCF7 cells expressing p53 wild type assessed as cell viability at 1 uM after 24 hrs by MTT assay; assay type: functional; details: MCF7, 24 h, read-out: Activity; how it was run: as §1
[4] = Cytotoxicity against human RPMI7951 cells expressing p53 mutant assessed as cell viability at 1 uM after 24 hrs by MTT assay; assay type: functional; details: RPMI-7951, 24 h, read-out: Activity; how it was run: as §1
A-375 [5] = test: Induction of reactive oxygen species generation in human A375 cells expressing p53 wild type assessed as increase in intracellular H2O2 level at 0.5 uM after 24 hrs by DCFH-DA staining based fluorescence analysis; assay type: functional, cell-based
How it was run: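 A375 cells were treated with 0.5 µM for 0, 12 and 24 h and stained with DCFH-DA to detect intracellular H2O2.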

A-375 [6] = test: Induction of apoptosis in human A375 cells expressing p53 wild type assessed as increase in cleaved caspase-3 levels at 0.5 uM after 24 hrs by western blot analysis; assay type: functional, cell-based
How it was run: (§2)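 A375 cells were exposed to 0.5 µM for 24 h, and lysates were immunoblotted with specific antibodies (p53, Cdc25c, p-Chk1, Bcl-xL, PARP, caspase-3). GAPDH served as loading control. Three independent experiments.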

A-375 [7] = test: Induction of apoptosis in human A375 cells expressing p53 wild type assessed as lysosomal H+ concentration at 0.5 uM after 24 and 48 hrs by flow cytometric analysis; assay type: functional, cell-based
How it was run: (§3)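 Cells were loaded with LysoTracker Green (75 nM) for 15 min at 37 °C before treatment with 0.5 µM for the indicated times. After washing, mean fluorescence was quantified by flow cytometry. For p53 knockdown, A375 cells (6 × 10^4/well, antibiotic-free DMEM) were transfected with 30 nM tp53 siRNA or non-target siRNA using Lipofectamine RNAiMAX and harvested at 24 h.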

A-375 [8] = test: Induction of apoptosis in human A375 cells expressing p53 wild type assessed as decrease in bcl-xl mRNA level by RT- qPCR analysis; assay type: functional, cell-based; details: TDE = time-dependent effect
How it was run: (§4)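 Quantitative real-time PCR on A375 cells over a time course, measuring p53, bax and bcl-xl mRNA normalized to GAPDH mRNA.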

A-375 [9] = test: Induction of apoptosis in human A375 cells expressing p53 wild type assessed as increase in bax mRNA level by RT- qPCR analysis; assay type: functional, cell-based; details: TDE = time-dependent effect; how it was run: as §4
A-375 [10] = test: Induction of DNA lesion in human A375 cells expressing p53 wild type assessed as increase in 8-oxoguanine expression at 0.5 uM after 24 hrs by immunohistochemical analysis; assay type: functional, cell-based
How it was run: (§5)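 A375 cells on coverslips (1 × 10^4) were treated with 0.5 µM for 24 h. Cells were fixed in 4% formaldehyde for 5 min at 4 °C, permeabilized with 0.5% Triton X-100, and blocked with 5% BSA at 37 °C for 45 min. Primary antibodies were applied for 1 h at RT: mouse anti-p-ATR and anti-p-ATM 1:1000, anti-8-oxoguanine 1:250, COX IV and cytochrome c 1:1000. Secondary antibodies (rhodamine for 8-oxoguanine) followed for 30 min. DAPI counterstain.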

A-375 [11] = test: Induction of DNA damage in human A375 cells expressing p53 wild type assessed as increase in ATR/ATM activation at 0.5 uM after 24 hrs by immuohistochemistry analysis; assay type: functional, cell-based; how it was run: as §5
RPMI-7951 [12] = test: Induction of apoptosis in human RPMI7951 cells expressing p53 mutant assessed as decrease in lysosomal H+ concentration at 0.5 uM after 24 and 48 hrs by flow cytometric analysis; assay type: functional, cell-based; how it was run: as §3
A-375 [13] = test: Induction of apoptosis in human A375 cells expressing p53 wild type assessed as increase in cleaved PARP levels at 0.5 uM after 24 hrs by western blot analysis; assay type: functional, cell-based; how it was run: as §2
A-375 [14] = test: Decrease in Cdc25c level in human A375 cells expressing p53 wild type at 0.5 uM after 24 hrs by western blot analysis; assay type: functional, cell-based; how it was run: as §2
A-375 [15] = test: Induction of apoptosis in human A375 cells expressing p53 wild type assessed as increase release of cytochrome c from mitochondria to cytosol at 0.5 uM after 24 hrs by immunofluorescence analysis; assay type: functional, cell-based; how it was run: as §5
A-375 [16] = test: Effect on cell cycle distribution in human A375 cells expressing p53 wild type assessed as number of cells at subG1 phase at 0.5 uM after 24 hrs by FACS analysis (reference value: 1 %); assay type: functional
A-375 [17] = test: Induction of apoptosis in human A375 cells transfected with siRNA p53 assessed as decrease in lysosomal H+ concentration at 0.5 uM after 24 and 48 hrs by flow cytometric analysis; assay type: functional, cell-based; how it was run: as §3
A-375 [18] = test: Induction of apoptosis in human A375 cells expressing p53 wild type assessed as decrease in mitochondrial membrane potential at 0.5 uM after 12 hrs by DiOC6 dye based flow cytometry; assay type: functional, cell-based
How it was run: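 A375 cells were treated with 0.5 µM for 0, 12 and 24 h, labeled with DiOC6 and analyzed by flow cytometry. Three independent experiments.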

A-375 [19] = test: Induction of apoptosis in human A375 cells expressing p53 wild type assessed as decrease in Bcl-xl levels at 0.5 uM after 24 hrs by western blot analysis; assay type: functional, cell-based; how it was run: as §2
RPMI-7951 [20] = test: Induction of apoptosis in human RPMI7951 cells expressing p53 mutant assessed as increased release of cytochrome c to cytosol at 0.5 uM by immunofluorescent staining analysis; assay type: functional, cell-based
How it was run: (§6)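 RPMI7951 cells on coverslips (1 × 10^4) were treated with 0.5 µM for 24 h. Immunofluorescence steps: fixation in 4% formaldehyde, permeabilization with 0.5% Triton X-100, blocking with 5% BSA. Primary antibodies: rabbit anti-cathepsin D and mouse anti-LAMP-1 at 1:500, cytochrome c and COX IV at 1:1000, 1 h at RT. Secondary antibodies for 30 min. DAPI counterstain.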

RPMI-7951 [21] = test: Induction of apoptosis in human RPMI7951 cells expressing p53 mutant assessed as PARP cleavage at 0.5 uM after 24 hrs by western blot analysis; assay type: functional, cell-based
A-375 [22] = test: Effect on cell cycle distribution in human A375 cells expressing p53 wild type assessed as number of cells at G2/M phase at 0.5 uM after 24 hrs by FACS analysis (reference value: 12.1 %); assay type: functional
A-375 [23] = test: Induction of apoptosis in human A375 cells expressing p53 wild type assessed as increase in p53 mRNA level by RT- qPCR analysis; assay type: functional, cell-based; details: TDE = time-dependent effect; how it was run: as §4
RPMI-7951 [24] = test: Cytotoxicity against human RPMI7951 expressing p53 mutant cells assessed as colony formation at 0.5 uM after 10 days by SRB assay; assay type: functional, cell-based
How it was run: (§7)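 Cells were seeded at 100 per well and treated from the second day. Medium containing 0.5 µM agent was renewed every 3 days. After 10 days of treatment, colonies were stained with SRB and photographed. Three independent experiments.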

A-375 [25] = test: Induction of apoptosis in human A375 cells expressing p53 wild type assessed as increase in p53 levels at 0.5 uM after 24 hrs by western blot analysis; assay type: functional, cell-based; how it was run: as §2
A-375 [26] = test: Effect on cell cycle distribution in human A375 cells expressing p53 wild type assessed as number of cells at S-phase at 0.5 uM after 24 hrs by FACS analysis (reference value: 13.8 %); assay type: functional
A-375 [27] = test: Effect on cell cycle distribution in human A375 cells expressing p53 wild type assessed as number of cells at G0/G1 phase at 0.5 uM after 24 hrs by FACS analysis Rvb = 74.1 %); assay type: functional
A-375 [28] = test: Increase in Chk1 phosphorylation in human A375 cells expressing p53 wild type at 0.5 uM after 24 hrs by western blot analysis; assay type: functional, cell-based; how it was run: as §2
RPMI-7951 [29] = test: Induction of apoptosis in human RPMI7951 cells expressing p53 mutant assessed as increased release of cathepsin D to cytosol at 0.5 uM by immunofluorescent staining analysis; assay type: functional, cell-based; how it was run: as §6
A-375 [30] = test: Cytotoxicity against human A375 cells expressing p53 wild type assessed as colony formation at 0.5 uM after 10 days by SRB assay; assay type: functional, cell-based; how it was run: as §7

Work on `COc1cc2c(cc1OCCCCCCNC(=O)c1cc(OC)c(OC)c(OC)c1)N=C[C@@H]1CCCN1C2=O` yielded a viability at 1 µM [1] of 92.4%, a viability at 24 h, 1 µM [2] of 94.9% and a viability at 1 µM (A-375 [3]) of 86.5%. It also gave a viability at 1 µM (A549) of 101%, a viability at 1 µM (MCF7) of 95.4% and a viability at 1 µM [4] of 69.6%.

For `COc1cc2c(cc1OCCCNC(=O)c1cc(OC)c(OC)c(OC)c1)N=C[C@@H]1CCCN1C2=O`, the viability at 1 µM [1] was 96.4%, the viability at 24 h, 1 µM [2] was 101% and the viability at 1 µM (A-375 [3]) was 82.6%. For the same compound, the viability at 1 µM (A549) was 96.1%, the viability at 1 µM (MCF7) was 94.6% and the viability at 1 µM [4] was 97.7%.

For `COc1cc2c(cc1OCCCCNC(=O)c1cc(OC)c(OC)c(OC)c1)N=C[C@@H]1CCCN1C2=O`, the viability at 1 µM [1] was 95%, the viability at 24 h, 1 µM [2] was 98.2% and the viability at 1 µM (A-375 [3]) was 79.5%. The viability at 1 µM (A549) was 100%, the viability at 1 µM (MCF7) was 96.3% and the viability at 1 µM [4] was 83%.

In the case of `COc1cc2c(cc1OCCCCCOc1cc(OC)c(OC)c(OC)c1)N=C[C@@H]1CCCN1C2=O`, the Activity (A-375 [5]) is reported as “Active”, the Activity (A-375 [6]) is reported as “Active” and the viability at 1 µM [1] is reported as 69.4%. The Activity (A-375 [7]) was “inactive”, the Activity (A-375 [8]) was “tde” and the Activity (A-375 [9]) was “tde”. For the same compound, the viability at 24 h, 1 µM [2] was 111%, the viability at 1 µM (A-375 [3]) was 37.7% and the Activity (A-375 [10]) was “Active”. For the same compound, the Activity (A-375 [11]) was “Active”, the Activity (RPMI-7951 [12]) was “Active” and the Activity (A-375 [13]) was “Active”. The inhibition (A-375 [14]) was “Active”, the Activity (A-375 [15]) was “Active” and the Activity (A-375 [16]) was 16%. For the same compound, the Activity (A-375 [17]) was “Active”, the Activity (A-375 [18]) was “Active” and the Activity (A-375 [19]) was “Active”. For the same compound, the Activity (RPMI-7951 [20]) was “Active”, the viability at 1 µM (A549) was 78% and the Activity (RPMI-7951 [21]) was “Active”. For the same compound, the Activity (A-375 [22]) was 4.2%, the viability at 1 µM (MCF7) was 55% and the Activity (A-375 [23]) was “tde”. The inhibition (RPMI-7951 [24]) was “Active”, the Activity (A-375 [25]) was “Active” and the Activity (A-375 [26]) was 37%. The Activity (A-375 [27]) was 45.8%, the Activity (A-375 [28]) was “Active” and the viability at 1 µM [4] was 64.6%. For the same compound, the Activity (RPMI-7951 [29]) was “Active” and the inhibition (A-375 [30]) was “Active”.
